Results taken from ChEMBL document CHEMBL1138142, “Novel endoperoxides: synthesis and activity against Candida species” (Bioorg Med Chem Lett, 2006).
pIC50: −log10 of the molar value. Blank lines part the entries; values can stand above or below the molecule they belong to.

Experiments:
Type in all cases: functional, organism-based
[1] = tested on: Candida albicans; experiment: Inhibitory activity against Candida albicans
How it was run: (§1)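 Microbroth dilution in YEPD (1% yeast extract, 2% peptone, 2% glucose, […]), starting inoculum A595 0.2–0.3; compounds as twofold serial dilutions down from 1 mM, growth control on same plate. Shaken at 35 °C; A595 read at addition and 2 h later. Triplicates averaged, IC50 (50% growth inhibition) calculated. Strains: C. albicans JRW #5, C. krusei WM 03,204 (clinical isolates), C. tropicalis ATCC 750.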

[2] = tested on: Candida tropicalis; experiment: Inhibitory activity against Candida tropicalis; how it was run: as §1
[3] = tested on: Pichia kudriavzevii; experiment: Inhibitory activity against Candida krusei; how it was run: as §1

Molecule: C1=C[C@@H](C2CCCC2)OOC1
- pIC50 ([1]; Candida albicans): 3.30
- pIC50 ([2]; Candida tropicalis): 3.60
- pIC50 ([3]; Pichia kudriavzevii): < 3.00

Molecule: C1=C[C@H](C2CCCC2)OO[C@@H]1C1CCCC1
- pIC50 ([1]; Candida albicans): 3.60
- pIC50 ([2]; Candida tropicalis): 3.90
- pIC50 ([3]; Pichia kudriavzevii): < 3.00

Molecule: C1CC([C@H]2OO[C@@H](C3CCC3)[C@H]3O[C@H]32)C1
- pIC50 ([1]; Candida albicans): 3.60
- pIC50 ([2]; Candida tropicalis): 3.60
- pIC50 ([3]; Pichia kudriavzevii): 3.30

Molecule: C1CCC([C@H]2OOC[C@H]3O[C@@H]23)C1
- pIC50 ([1]; Candida albicans): 3.60
- pIC50 ([2]; Candida tropicalis): 4.12
- pIC50 ([3]; Pichia kudriavzevii): 3.52

Molecule: C1=C[C@H](C2CCCCC2)OO[C@@H]1C1CCCCC1
- pIC50 ([1]; Candida albicans): < 3.00
- pIC50 ([2]; Candida tropicalis): 3.70
- pIC50 ([3]; Pichia kudriavzevii): 3.40

Molecule: CC(=O)N1CCN(c2ccc(OCC3COC(Cn4ccnc4)(c4ccc(Cl)cc4Cl)O3)cc2)CC1 (centres undefined) [KETOCONAZOLE]
- pIC50 ([1]; Candida albicans): 3.60
- pIC50 ([2]; Candida tropicalis): 4.92
- pIC50 ([3]; Pichia kudriavzevii): 4.00

Molecule: C1CCC([C@H]2OOC[C@@H]3O[C@@H]32)CC1
- pIC50 ([1]; Candida albicans): 3.60
- pIC50 ([2]; Candida tropicalis): 3.90
- pIC50 ([3]; Pichia kudriavzevii): 3.30

- pIC50 ([1]; Candida albicans): > 6.30
- pIC50 ([2]; Candida tropicalis): 7.00
- pIC50 ([3]; Pichia kudriavzevii): 6.70
Molecule: C[C@@H]1[C@H](O)[C@@H](C)/C=C/C=C/C=C/C=C/C=C/C=C/C=C/[C@H](O[C@@H]2O[C@H](C)[C@@H](O)[C@H](N)[C@@H]2O)C[C@@H]2O[C@](O)(C[C@@H](O)C[C@@H](O)[C@H](O)CC[C@@H](O)C[C@@H](O)CC(=O)O[C@H]1C)C[C@H](O)[C@H]2C(=O)O [AMPHOTERICIN B]

Molecule: C1=C[C@H](C2CCC2)OO[C@@H]1C1CCC1
- pIC50 ([1]; Candida albicans): 3.90
- pIC50 ([2]; Candida tropicalis): 3.90
- pIC50 ([3]; Pichia kudriavzevii): 3.60

Molecule: C1CCC([C@H]2OO[C@@H](C3CCCC3)[C@@H]3O[C@@H]32)C1
- pIC50 ([1]; Candida albicans): 3.90
- pIC50 ([2]; Candida tropicalis): 3.90
- pIC50 ([3]; Pichia kudriavzevii): 4.20

Molecule: C1=C[C@@H](C2CCCCC2)OOC1
- pIC50 ([1]; Candida albicans): 5.02
- pIC50 ([2]; Candida tropicalis): 4.40
- pIC50 ([3]; Pichia kudriavzevii): 4.12

Molecule: C1CCC([C@H]2OO[C@@H](C3CCCCC3)[C@H]3O[C@H]32)CC1
- pIC50 ([1]; Candida albicans): 4.00
- pIC50 ([2]; Candida tropicalis): 4.60
- pIC50 ([3]; Pichia kudriavzevii): 3.40

Molecule: C1CCC([C@H]2OO[C@@H](C3CCCCC3)[C@@H]3O[C@@H]32)CC1
- pIC50 ([1]; Candida albicans): 4.00
- pIC50 ([2]; Candida tropicalis): 3.70
- pIC50 ([3]; Pichia kudriavzevii): < 3.00

- pIC50 ([1]; Candida albicans): 3.60
- pIC50 ([2]; Candida tropicalis): 4.20
- pIC50 ([3]; Pichia kudriavzevii): 3.30
Molecule: O=C(C1CCCCC1)[C@H]1O[C@H]1[C@@H](O)C1CCCCC1

Molecule: C1CCC([C@H]2OO[C@@H](C3CCCC3)[C@H]3O[C@H]32)C1
- pIC50 ([1]; Candida albicans): 3.60
- pIC50 ([2]; Candida tropicalis): 3.90
- pIC50 ([3]; Pichia kudriavzevii): 3.90

Molecule: NYSTATIN
- pIC50 [1]: 3.60
- pIC50 [2]: 4.00
- pIC50 [3]: 4.00

Molecule: C1CC([C@H]2OO[C@@H](C3CCC3)[C@@H]3O[C@@H]32)C1
- pIC50 ([1]; Candida albicans): 3.60
- pIC50 ([2]; Candida tropicalis): 3.30
- pIC50 ([3]; Pichia kudriavzevii): 3.30

Molecule: C1CCC([C@H]2OOC[C@@H]3O[C@@H]32)C1
- pIC50 ([1]; Candida albicans): 3.30
- pIC50 ([2]; Candida tropicalis): 3.60
- pIC50 ([3]; Pichia kudriavzevii): 3.30
